Structures are written as SMILES.

These results are taken from ChEMBL document CHEMBL5696442, “Discovery of type II inhibitors of TGFβ-activated kinase 1 (TAK1) and mitogen-activated protein kinase kinase kinase kinase 2 (MAP4K2)” (J Med Chem, 2015).

Format in all cases: cell-based
Experiment [1] concerns the target T1, Mitogen-activated protein kinase 13 (Homo sapiens) (UniProt O15264).
T1 sequence (whole entry): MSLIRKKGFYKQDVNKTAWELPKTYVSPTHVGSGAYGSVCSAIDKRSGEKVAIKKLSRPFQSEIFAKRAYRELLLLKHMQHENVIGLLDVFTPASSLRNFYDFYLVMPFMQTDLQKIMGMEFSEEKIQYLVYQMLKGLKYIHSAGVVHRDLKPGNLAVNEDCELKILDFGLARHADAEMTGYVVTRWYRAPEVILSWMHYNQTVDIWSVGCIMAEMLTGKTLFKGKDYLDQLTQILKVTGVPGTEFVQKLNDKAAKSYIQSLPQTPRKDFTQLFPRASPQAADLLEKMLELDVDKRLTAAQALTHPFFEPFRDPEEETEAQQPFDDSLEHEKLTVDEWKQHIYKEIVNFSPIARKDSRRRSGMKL
Put plainly: Inhibition of p38 delta Lys2 labeling site in human A-375 cells at 0.5 uM by KiNativ Profiling analysis relative to control.

Experiment [2] has as its target Mitogen-activated protein kinase kinase kinase kinase 4 (Homo sapiens, UniProt O95819). The experiment can be described thus: Inhibition of ZC1/HGK Lys1 labeling site in human A-375 cells at 0.05 uM by KiNativ Profiling analysis relative to control.
The target in experiment [3] is T2, Aurora kinase A (Homo sapiens) (UniProt O14965).
T2 sequence (whole entry): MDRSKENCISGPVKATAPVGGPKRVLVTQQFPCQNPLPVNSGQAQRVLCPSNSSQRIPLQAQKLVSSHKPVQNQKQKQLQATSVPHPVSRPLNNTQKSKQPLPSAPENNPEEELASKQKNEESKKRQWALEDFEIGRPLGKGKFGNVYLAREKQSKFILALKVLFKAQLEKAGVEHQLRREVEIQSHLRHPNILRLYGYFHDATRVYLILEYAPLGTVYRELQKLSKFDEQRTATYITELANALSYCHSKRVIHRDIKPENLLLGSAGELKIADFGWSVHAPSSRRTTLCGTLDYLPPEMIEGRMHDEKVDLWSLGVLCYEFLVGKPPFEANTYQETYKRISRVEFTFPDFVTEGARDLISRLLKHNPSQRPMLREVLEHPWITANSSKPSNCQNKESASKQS
The experiment can be described thus: Inhibition of AurA ATP Loop labeling site in human A-375 cells at 5 uM by KiNativ Profiling analysis relative to control. In short, it runs like this:
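Live A375 melanoma cells were treated with compound at 5 or 0.5 μM, then lysed. The lysates were labeled with a lysine-reactive ATP or ADP-biotin probe. Kinase protection from probe labeling was measured by KiNativ.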

In experiment [4] the target is Calcium/calmodulin-dependent protein kinase type 1 (Homo sapiens) (UniProt Q14012). The experiment can be described thus: Inhibition of CaMK1alpha Lys1 labeling site harbouring LVAIKCIAK in human A-375 cells at 5 uM by KiNativ Profiling analysis relative to control. Put shortly:
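Intact A375 melanoma cells were treated with compound at 5 or 0.5 μM, then lysed. Lysate kinases were labeled with a lysine-reactive ATP or ADP-biotin probe (KiNativ). Inhibition is read as protection of each kinase labeling site from probe labeling.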

Experiment [5] concerns the target T3, Serine/threonine-protein kinase TAO2 (Homo sapiens) (UniProt Q9UL54).
T3 sequence (whole entry): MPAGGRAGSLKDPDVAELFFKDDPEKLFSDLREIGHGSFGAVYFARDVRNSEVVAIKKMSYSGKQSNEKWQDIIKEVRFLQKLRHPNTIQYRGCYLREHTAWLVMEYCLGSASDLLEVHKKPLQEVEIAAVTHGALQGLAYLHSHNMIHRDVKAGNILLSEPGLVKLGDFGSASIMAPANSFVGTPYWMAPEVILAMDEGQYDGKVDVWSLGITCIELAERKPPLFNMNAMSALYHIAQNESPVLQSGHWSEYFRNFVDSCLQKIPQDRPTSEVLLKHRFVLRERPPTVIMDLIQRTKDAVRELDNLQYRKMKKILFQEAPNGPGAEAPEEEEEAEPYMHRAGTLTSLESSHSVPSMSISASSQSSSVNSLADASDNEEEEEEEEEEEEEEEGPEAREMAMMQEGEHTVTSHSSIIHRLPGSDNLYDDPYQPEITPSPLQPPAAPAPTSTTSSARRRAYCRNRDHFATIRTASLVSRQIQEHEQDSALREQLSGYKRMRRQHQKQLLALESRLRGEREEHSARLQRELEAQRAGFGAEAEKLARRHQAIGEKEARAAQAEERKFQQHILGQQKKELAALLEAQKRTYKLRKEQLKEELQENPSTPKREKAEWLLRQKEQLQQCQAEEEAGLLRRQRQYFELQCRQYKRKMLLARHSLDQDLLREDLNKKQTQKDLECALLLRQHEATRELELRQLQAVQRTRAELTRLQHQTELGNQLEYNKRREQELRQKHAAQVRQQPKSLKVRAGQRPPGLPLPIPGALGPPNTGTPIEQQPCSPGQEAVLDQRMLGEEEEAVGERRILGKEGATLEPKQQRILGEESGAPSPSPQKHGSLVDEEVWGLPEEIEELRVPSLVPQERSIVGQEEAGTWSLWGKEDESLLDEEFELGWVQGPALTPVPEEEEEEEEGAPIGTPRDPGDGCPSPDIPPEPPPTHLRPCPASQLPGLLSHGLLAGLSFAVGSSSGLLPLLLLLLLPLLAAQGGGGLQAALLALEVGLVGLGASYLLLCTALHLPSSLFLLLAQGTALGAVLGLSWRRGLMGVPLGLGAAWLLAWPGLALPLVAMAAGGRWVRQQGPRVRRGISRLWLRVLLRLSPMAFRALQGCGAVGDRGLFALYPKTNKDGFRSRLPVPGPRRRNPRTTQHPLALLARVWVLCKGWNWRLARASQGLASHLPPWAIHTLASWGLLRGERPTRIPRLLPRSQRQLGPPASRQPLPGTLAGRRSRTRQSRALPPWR
Put plainly: Inhibition of TAO2 Lys2 labeling site in human A-375 cells at 0.5 uM by KiNativ Profiling analysis relative to control.

The target of experiment [6] is Serine/threonine-protein kinase Nek7 (Homo sapiens) (UniProt Q8TDX7). Put plainly: Inhibition of NEK7 Lys1 labeling site in human A-375 cells at 0.5 uM by KiNativ Profiling analysis relative to control.
Serine/threonine-protein kinase Nek7 (Homo sapiens), sequence (Q8TDX7 whole entry, looked up): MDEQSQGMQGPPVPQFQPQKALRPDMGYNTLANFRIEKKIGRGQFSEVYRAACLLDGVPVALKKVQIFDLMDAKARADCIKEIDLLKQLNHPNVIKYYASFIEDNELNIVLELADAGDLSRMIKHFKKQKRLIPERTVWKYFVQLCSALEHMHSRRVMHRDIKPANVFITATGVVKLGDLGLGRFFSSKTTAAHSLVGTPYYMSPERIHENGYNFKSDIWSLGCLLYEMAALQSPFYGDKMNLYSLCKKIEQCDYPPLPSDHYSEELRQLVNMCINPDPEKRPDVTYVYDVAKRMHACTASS
Experiment [7] deals with Serine/threonine-protein kinase MARK2 (Homo sapiens) (UniProt Q7KZI7). The experiment can be described thus: Inhibition of MARK2 Lys2 labeling site harbouring FIVHRDLKAENLLLDADMNIK in human A-375 cells at 5 uM by KiNativ Profiling analysis relative to control.
Serine/threonine-protein kinase MARK2 (Homo sapiens), sequence (Q7KZI7 whole entry): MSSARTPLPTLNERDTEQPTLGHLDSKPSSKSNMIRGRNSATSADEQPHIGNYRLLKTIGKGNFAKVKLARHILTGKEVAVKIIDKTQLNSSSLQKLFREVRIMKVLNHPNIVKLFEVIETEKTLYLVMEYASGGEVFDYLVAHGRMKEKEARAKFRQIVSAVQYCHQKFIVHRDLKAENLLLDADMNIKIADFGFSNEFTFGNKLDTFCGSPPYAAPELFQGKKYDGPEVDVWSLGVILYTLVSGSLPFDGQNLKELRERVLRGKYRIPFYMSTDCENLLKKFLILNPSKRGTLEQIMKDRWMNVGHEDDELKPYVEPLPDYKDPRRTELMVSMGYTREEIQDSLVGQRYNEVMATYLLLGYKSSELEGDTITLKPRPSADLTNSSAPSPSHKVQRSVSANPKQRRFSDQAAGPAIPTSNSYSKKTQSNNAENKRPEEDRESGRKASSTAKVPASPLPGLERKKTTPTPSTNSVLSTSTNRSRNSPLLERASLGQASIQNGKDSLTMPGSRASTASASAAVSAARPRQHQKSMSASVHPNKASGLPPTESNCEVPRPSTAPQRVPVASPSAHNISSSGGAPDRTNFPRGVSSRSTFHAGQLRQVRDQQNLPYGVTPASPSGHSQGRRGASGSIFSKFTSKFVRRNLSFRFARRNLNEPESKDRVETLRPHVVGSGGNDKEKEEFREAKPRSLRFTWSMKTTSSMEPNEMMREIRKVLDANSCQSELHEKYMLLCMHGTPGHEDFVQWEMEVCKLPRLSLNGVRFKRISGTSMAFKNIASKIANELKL
The target of experiment [8] is DNA-PK/Ku70/Ku85 (Homo sapiens) (UniProt P78527+P12956+P13010). Put plainly: Inhibition of DNAPK ATP labeling site harbouring GHDEREHPFLVKGGEDLRQDQR in human A-375 cells at 5 uM by KiNativ Profiling analysis relative to control. In short, it runs like this: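 Live A375 melanoma cells were treated with compound at 0.5 or 5 μM, then lysed. Lysates were labeled with a lysine-reactive ATP or ADP-biotin probe. The read-out was protection of each kinase probe-labeling site from labeling, relative to control.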

Calcium/calmodulin-dependent protein kinase type 1 (Homo sapiens), sequence (Q14012 whole entry, looked up): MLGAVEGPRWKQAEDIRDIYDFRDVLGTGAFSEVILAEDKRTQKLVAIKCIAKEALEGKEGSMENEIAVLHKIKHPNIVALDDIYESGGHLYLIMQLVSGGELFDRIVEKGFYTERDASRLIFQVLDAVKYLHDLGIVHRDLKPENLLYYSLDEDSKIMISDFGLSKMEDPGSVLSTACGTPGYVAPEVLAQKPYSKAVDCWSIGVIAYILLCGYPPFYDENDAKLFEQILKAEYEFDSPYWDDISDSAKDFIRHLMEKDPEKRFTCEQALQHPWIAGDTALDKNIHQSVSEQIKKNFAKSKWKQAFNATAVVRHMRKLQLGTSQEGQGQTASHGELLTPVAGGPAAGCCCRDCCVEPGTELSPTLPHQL
Mitogen-activated protein kinase kinase kinase kinase 4, sequence (O95819 2-1239 limits assumed): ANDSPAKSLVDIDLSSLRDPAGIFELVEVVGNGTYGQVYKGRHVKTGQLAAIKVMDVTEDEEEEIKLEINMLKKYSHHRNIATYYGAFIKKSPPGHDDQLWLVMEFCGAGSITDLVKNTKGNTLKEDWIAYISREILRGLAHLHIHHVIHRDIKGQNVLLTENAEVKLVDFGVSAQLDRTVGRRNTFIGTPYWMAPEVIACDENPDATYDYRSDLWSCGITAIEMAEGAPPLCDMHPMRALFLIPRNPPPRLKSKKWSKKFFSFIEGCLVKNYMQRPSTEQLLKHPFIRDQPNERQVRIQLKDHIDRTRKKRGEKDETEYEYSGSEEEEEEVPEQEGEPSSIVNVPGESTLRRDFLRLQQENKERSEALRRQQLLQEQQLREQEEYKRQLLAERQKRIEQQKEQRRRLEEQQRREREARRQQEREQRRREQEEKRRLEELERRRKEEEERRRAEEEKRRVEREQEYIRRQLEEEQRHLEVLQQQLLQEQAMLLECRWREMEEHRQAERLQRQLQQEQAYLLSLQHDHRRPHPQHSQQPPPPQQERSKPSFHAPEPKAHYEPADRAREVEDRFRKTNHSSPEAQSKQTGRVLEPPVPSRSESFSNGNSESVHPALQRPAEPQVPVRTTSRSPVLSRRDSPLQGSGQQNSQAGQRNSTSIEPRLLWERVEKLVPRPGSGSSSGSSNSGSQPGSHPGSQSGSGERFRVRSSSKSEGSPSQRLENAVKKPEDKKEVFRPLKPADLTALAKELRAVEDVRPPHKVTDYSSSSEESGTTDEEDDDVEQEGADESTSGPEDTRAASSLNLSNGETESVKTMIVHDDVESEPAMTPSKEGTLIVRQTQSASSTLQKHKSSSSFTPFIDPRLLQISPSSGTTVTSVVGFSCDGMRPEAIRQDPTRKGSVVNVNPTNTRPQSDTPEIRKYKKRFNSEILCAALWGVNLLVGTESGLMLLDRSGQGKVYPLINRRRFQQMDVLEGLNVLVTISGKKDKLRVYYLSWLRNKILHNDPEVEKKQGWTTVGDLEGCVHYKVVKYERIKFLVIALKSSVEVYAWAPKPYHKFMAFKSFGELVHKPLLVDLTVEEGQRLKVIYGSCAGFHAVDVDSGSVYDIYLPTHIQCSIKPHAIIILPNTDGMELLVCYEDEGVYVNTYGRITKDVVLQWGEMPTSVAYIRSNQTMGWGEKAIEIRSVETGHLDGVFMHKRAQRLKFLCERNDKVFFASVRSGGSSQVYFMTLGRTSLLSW

With `CCN1CCN(Cc2ccc(NC(=O)c3ccc(C)c(/C=C/c4cnc5[nH]ccc5c4OC)c3)cc2C(F)(F)F)CC1`, the inhibition in experiment [1] turned out to be 25.2%; in experiment [2], 43.4%; in experiment [3], 48.5%; in experiment [4] it was 31.9%; in experiment [5], 37.1%; in experiment [6] it was 7.8%. Besides, the inhibition in experiment [7] was 24.6%; in experiment [8], -4.9%.

On to `CCN1CCN(Cc2ccc(NC(=O)c3ccc(C)c(Oc4ccnc5[nH]ccc45)c3)cc2C(F)(F)F)CC1`, for which the inhibition in experiment [1] is 86.2%; in experiment [2] it was 42.1%; in experiment [3], 31.4%; in experiment [4], 91.8%; in experiment [5], 42.8%; in experiment [6], -0.5%. In addition, the inhibition was determined as 12.9% in experiment [7] and 9.9% in experiment [8].

What is called inhibition is the change of the read-out against control, counted positive when it falls.
